Measured values from different studies.
Compare with care: the assays were run in different laboratories.

| SMILES | target or system | assay | system | conditions | endpoint | result |
| --- | --- | --- | --- | --- | --- | --- |
| COc1cccc(/C=N/N2C(=O)c3ccccc3NC2c2cccc(OC)c2O)c1O (stereo not shown) | Mycolicibacterium smegmatis | microbial growth, broth dilution | ATCC700084 | 72 h | MIC | > 256 µg/mL |
| COc1cc(Cc2cnc(N)nc2N)cc(OC)c1OC | Toxoplasma gondii | parasite growth, fluorescence | HS27 | 96 h, intracellular | IC50 | 11.8 µg/mL |
| Cc1c(C(=O)O)ccc2c3n(nc12)[C@@H]1[C@H](C3)N(CC2CC2)[C@@]2(C(=O)Nc3cc(Cl)ccc32)[C@H]1c1cccc(Cl)c1F | UACC-812 | cell growth or viability | – | – | GI50 | 0.00119 µM |
| Cc1cc(/C=C/C#N)cc(C)c1Nc1ccnc(Nc2ccc(C#N)cc2)n1 | SUNE1 | cell growth or viability, MTT | – | 48 h | IC50 | 19.1 µM |
| COC1=CC(=O)c2ccccc2C1=O | Candida tropicalis | microbial growth, broth dilution | ATCC13803 | 24 h | MIC | 12.5 µg/mL |
| CC(=O)N1N=C(c2ccc(NS(=O)(=O)c3ccc4oc(=O)ccc4c3)cc2)CC1c1ccc(Br)cc1 (stereo not shown) | Toxoplasma gondii | parasite growth, fluorescence | HS27 | 96 h, intracellular | IC50 | < 3.91 µg/mL |
| NNC(=O)c1ccncc1 | Mycolicibacterium smegmatis | microbial growth, broth dilution | ATCC700084 | – | MIC | 117 µM |
| C=CC(=O)NC1CCN(c2ncc3ncnc(Nc4ccc(Oc5ccc6c(c5)ncn6C)c(C)c4)c3n2)CC1 | Panc1005 | cell growth or viability | – | – | EC50 | 0.0396 µM |
| COc1cc2nc(N3CCN(C(=O)C4COc5ccccc5O4)CC3)nc(N)c2cc1OC (stereo not shown) | SUNE1 | cell growth or viability, MTT | – | 48 h | IC50 | 8.89 µM |
| C[C@@H]1[C@H](O)[C@@H](C)/C=C/C=C/C=C/C=C/C=C/C=C/C=C/[C@H](O[C@@H]2O[C@H](C)[C@@H](O)[C@H](N)[C@@H]2O)C[C@@H]2O[C@](O)(C[C@@H](O)C[C@@H](O)[C@H](O)CC[C@@H](O)C[C@@H](O)CC(=O)O[C@H]1C)C[C@H](O)[C@H]2C(=O)O | Candida tropicalis | microbial growth, broth dilution | ATCC13803 | 24 h | MIC | 4 µg/mL |
